Test [1] addresses T1, Androgen receptor (Mus musculus) (UniProt P19091).
T1 sequence (whole entry): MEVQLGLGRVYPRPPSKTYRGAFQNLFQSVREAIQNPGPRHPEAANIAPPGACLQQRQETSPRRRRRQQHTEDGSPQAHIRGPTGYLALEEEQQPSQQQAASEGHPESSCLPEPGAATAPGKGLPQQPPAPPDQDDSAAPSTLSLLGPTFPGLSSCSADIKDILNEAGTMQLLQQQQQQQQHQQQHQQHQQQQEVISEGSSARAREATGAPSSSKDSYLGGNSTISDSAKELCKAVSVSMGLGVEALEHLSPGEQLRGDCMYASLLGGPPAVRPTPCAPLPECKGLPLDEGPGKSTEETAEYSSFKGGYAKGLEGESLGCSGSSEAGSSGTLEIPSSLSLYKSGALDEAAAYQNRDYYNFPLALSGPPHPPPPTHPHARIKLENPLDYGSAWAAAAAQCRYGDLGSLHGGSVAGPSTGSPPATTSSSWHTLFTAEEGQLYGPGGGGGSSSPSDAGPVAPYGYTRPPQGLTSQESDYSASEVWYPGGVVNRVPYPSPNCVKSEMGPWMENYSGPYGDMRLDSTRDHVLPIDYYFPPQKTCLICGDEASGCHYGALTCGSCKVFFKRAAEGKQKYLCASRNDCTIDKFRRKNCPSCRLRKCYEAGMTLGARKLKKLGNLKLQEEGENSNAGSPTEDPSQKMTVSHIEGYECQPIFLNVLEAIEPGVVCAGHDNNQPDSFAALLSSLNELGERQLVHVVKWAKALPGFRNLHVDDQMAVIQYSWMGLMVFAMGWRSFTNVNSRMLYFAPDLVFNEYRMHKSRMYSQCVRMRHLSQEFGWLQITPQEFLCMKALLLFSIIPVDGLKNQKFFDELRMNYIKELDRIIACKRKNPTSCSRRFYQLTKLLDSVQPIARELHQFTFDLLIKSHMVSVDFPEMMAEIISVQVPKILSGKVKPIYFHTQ
As to the kind of experiment: Activation of androgen receptor in androgen-sensitive (AR+) mouse Shionogi cells assessed as stimulation of cell proliferation after 10 days at 1 uM relative to control. Put shortly:
(§1)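 Androgen-sensitive (AR+) Shionogi cells. Inhibitors and reference compounds were each tested at 0.1 and 1.0 µM. Androgenicity is reported as % cell proliferation versus control, with basal proliferation set to 100%. DHT (0.1 µM) served as androgen reference and hydroxyflutamide as antiandrogen. Data are mean ± SEM of one experiment in triplicate.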

Test [2] has as its target T2, 17-beta-hydroxysteroid dehydrogenase type 3 (Homo sapiens, UniProt P37058).
T2 sequence (P37058 whole entry): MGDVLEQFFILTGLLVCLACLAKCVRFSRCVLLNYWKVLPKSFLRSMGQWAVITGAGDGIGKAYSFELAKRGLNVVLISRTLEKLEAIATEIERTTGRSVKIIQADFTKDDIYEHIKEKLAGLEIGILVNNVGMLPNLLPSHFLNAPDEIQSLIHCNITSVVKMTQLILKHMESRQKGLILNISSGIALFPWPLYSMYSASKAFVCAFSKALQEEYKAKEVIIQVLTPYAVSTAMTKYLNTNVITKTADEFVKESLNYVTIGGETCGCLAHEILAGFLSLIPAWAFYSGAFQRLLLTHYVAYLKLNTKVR
Briefly: Inhibition of 17Beta-HSD3 expressed in intact HEK293 cells assessed as transformation of [14C]-4-androstene-3,17-dione into [14C]-testosterone in presence of NADPH after 1 hr incubation. In kind it is cell-based. Put shortly: (§2)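 HEK-293 cells were grown in MEM with 10% FBS at 37 °C under 5% CO2, seeded at 200,000 cells/well, and transfected with 2 µg/well of a 17β-HSD3 expression plasmid. Intact cells then got 50 nM [4-14C]-4-androstene-3,17-dione plus inhibitor in ethanol (0.5% v/v) for 1 h. Radiolabelled steroids were extracted from the medium and quantified. Triplicate; % transformation was used to derive IC50.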

Test [3] addresses T3, 17-beta-hydroxysteroid dehydrogenase type 3 (Homo sapiens) (UniProt P37058).
T3 sequence (whole entry): T2 sequence (P37058 whole entry)
Briefly: Inhibition of 17Beta-HSD3 expressed in homogenized HEK293 cells assessed as transformation of [14C]-4-androstene-3,17-dione into [14C]-testosterone in presence of NADPH at 0.01 uM. It is filed as cell-based. An outline of the steps:
(§3)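 HEK-293 cells overexpressing 17β-HSD3 were briefly homogenized. The enzyme assay measured conversion of 50 nM [4-14C]-4-androstene-3,17-dione to [14C]-testosterone with NADPH in excess (5 mM). Inhibitor was dissolved in ethanol, and the ethanol-only control was used to derive % inhibition at each concentration. Error 10%.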

For test [4], the target named is T3, 17-beta-hydroxysteroid dehydrogenase type 3 (Homo sapiens). As to the kind of experiment: Inhibition of 17Beta-HSD3 expressed in intact HEK293 cells assessed as transformation of [14C]-4-androstene-3,17-dione into [14C]-testosterone in presence of NADPH at 0.1 uM after 1 hr incubation. It is filed as cell-based. An outline of the steps: as §2
The target is the same in test [5]. Briefly: Inhibition of 17Beta-HSD3 expressed in homogenized HEK293 cells assessed as transformation of [14C]-4-androstene-3,17-dione into [14C]-testosterone in presence of NADPH at 0.1 uM. In kind it is cell-based. An outline of the steps:
as §3

The target is the same in test [6]. Briefly: Inhibition of 17Beta-HSD3 expressed in homogenized HEK293 cells assessed as transformation of [14C]-4-androstene-3,17-dione into [14C]-testosterone in presence of NADPH at 1 uM. In kind it is cell-based. Put shortly:
as §3

Test [7] has the same target. As to the kind of experiment: Inhibition of 17Beta-HSD3 expressed in intact HEK293 cells assessed as transformation of [14C]-4-androstene-3,17-dione into [14C]-testosterone in presence of NADPH at 1 uM after 1 hr incubation. It is filed as cell-based. Put shortly: as §2
In test [8] the target is T1, Androgen receptor (Mus musculus). As to the kind of experiment: Activation of androgen receptor in androgen-sensitive (AR+) mouse Shionogi cells assessed as stimulation of cell proliferation after 10 days relative to control. An outline of the steps:
as §1

We go through twelve compounds from ChEMBL document CHEMBL1811881, “Development of 3-substituted-androsterone derivatives as potent inhibitors of 17β-hydroxysteroid dehydrogenase type 3” (Bioorg Med Chem, 2011).

Molecules are shown by their SMILES. The source made the active and inactive calls. No cut-off for these calls is given here.

What is called IC50 is the point on the concentration scale where inhibition reaches its midpoint. As usually defined, the inhibition is the drop in the measured response relative to a control, in per cent.

With `C[C@@H]1CN(S(=O)(=O)c2ccccc2C(F)(F)F)[C@@H](C)CN1C[C@@]1(O)CC[C@@]2(C)[C@@H](CC[C@@H]3[C@@H]2CC[C@]2(C)C(=O)CC[C@@H]32)C1`, the result in test [1] was inactive. The IC50 in test [2] amounted to 6 nM. Further, the inhibition was 55% in test [3], 84% in test [4] and 92% in test [5].
Take `C[C@]12CC[C@](O)(Cc3ccccc3)C[C@@H]1CC[C@@H]1[C@@H]2CC[C@]2(C)C(=O)CC[C@@H]12`: the Activity in test [1] is 396%.
As for `CCN(Cc1ccccc1)C[C@@]1(O)CC[C@@]2(C)[C@@H](CC[C@@H]3[C@@H]2CC[C@]2(C)C(=O)CC[C@@H]32)C1`, the Activity in test [1] is 314%. The inhibition in test [6] came to 90%; in test [3] it was 42%; in test [4], 86%; in test [5], 85%; in test [7], 94%.
With `C[C@]12CC[C@@]3(C[C@@H]1CC[C@@H]1[C@@H]2CC[C@]2(C)C(=O)CC[C@@H]12)CN(Cc1ccccc1)C(=O)O3`, in test [1], the outcome was inactive. Besides, the inhibition in test [6] is 93%; in test [3], 21%; in test [4] it was 44%; in test [5], 86%.
Consider `CC(C)(O)C(=O)Nc1ccc([N+](=O)[O-])c(C(F)(F)F)c1`, for which, in test [8], the result was inactive.
Take `CCCCN(CCCC)C[C@@]1(O)CC[C@@]2(C)[C@@H](CC[C@@H]3[C@@H]2CC[C@]2(C)C(=O)CC[C@@H]32)C1`: the inhibition in test [6] turned out to be 85%; in test [3] it was 13%; in test [4], 53%; in test [5], 70%; in test [7] it was 90%.
For `C[C@]12CC[C@@]3(C[C@@H]1CC[C@@H]1[C@@H]2CC[C@]2(C)C(=O)CC[C@@H]12)CN(CCC(CN1CCOCC1)OC(=O)C1CCCCC1)C(=O)O3` (some centres not stated), the IC50 in test [2] was determined as 51 nM. The outcome in test [8] was inactive.
Turning to `CCN(CC)C[C@@]1(O)CC[C@@]2(C)[C@@H](CC[C@@H]3[C@@H]2CC[C@]2(C)C(=O)CC[C@@H]32)C1`, the inhibition was 60% in test [6], 0% in test [3], 10% in test [5] and 14% in test [7].
Turning to `CN(Cc1ccccc1)C[C@@]1(O)CC[C@@]2(C)[C@@H](CC[C@@H]3[C@@H]2CC[C@]2(C)C(=O)CC[C@@H]32)C1`, the inhibition is 89% in test [6]; 28% in test [3]; 48% in test [4]; 79% in test [5]; 92% in test [7].
On the same counts, the results for `C[C@]12CC[C@](O)(CN3CCN(Cc4ccccc4)CC3)C[C@@H]1CC[C@@H]1[C@@H]2CC[C@]2(C)C(=O)CC[C@@H]12` are 90%, 35%, 37%, 72% and 80%.
On to `C[C@]12CC[C@](O)(CN3CCN(c4ccccc4)CC3)C[C@@H]1CC[C@@H]1[C@@H]2CC[C@]2(C)C(=O)CC[C@@H]12`, for which the inhibition in test [6] is 89%; in test [3], 13%; in test [5], 78%; in test [7] it was 68%.
The matching figures for `C[C@]12CC[C@](O)(CN3CCC(N4CCCCC4)CC3)C[C@@H]1CC[C@@H]1[C@@H]2CC[C@]2(C)C(=O)CC[C@@H]12`: 69%, 0%, 4% and 20%.
